This sample holds only a part of the variants without activity.
B1: tRNA (parent)
chain: GUUCCGUUGGCGUAAUGGUAACGCGUCUCCCUCCUAAGGAGAAGACUGCGGGUUCGAGUCCCGUACGGAACG

Variants of: B1
Assay: yeast fitness relative to wild type (ratio to wild type); higher = fitter; tRNA-Arg(CCU), competitive growth, 37 C, YPD
Method in brief: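 For this measurement, the tRNA-Arg(CCU) gene was varied by chemical synthesis at a 3% per-site mutation rate across 69 sites, and each variant was placed at the native genomic locus in Saccharomyces cerevisiae. The pooled strains went through a 24-hour competition in YPD at 37°C in six parallel replicates, with amplicons from start and end populations read by 100-nucleotide paired-end sequencing. Darwinian fitness relative to wild type followed from the change in each genotype's frequency. Genotypes needed ≥ 100 starting reads, and estimates < 0.5 were set to 0.5.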

With GUUCCGUUGGCGUAAUGGUAACGCGUCCCCCUCCUAACGAGAAGACUGCGCGUUCGAGUCCCGUACGGAACG [U28C G38C G51C] as the variant, how does the yeast fitness read?
Its yeast fitness is no more than 0.5.

Which yeast fitness does the source give for GUUCCGUUGGCGUAAUGGUAACGCGUCGCCCUCCUAAGGAGAAGACUGCGGGUUCGAGUCCCGUACGGUACG [U28G A69U] here?
Its yeast fitness is 0.789.

For GUUCCGUUGGCGUAAUGGUAACGCGUCGCCCUCCUAAGGAGAAGACUGCGGGUUCGAGUCCCGUCCGGAACG [U28G A65C], which yeast fitness is on record?
Its yeast fitness is 0.669.

For GUUCCGUUGGCGUAAUGGUAACGCGUCCCCCUCCUAAGGACAAGACUGCGGGUUCGAGUACCGUAUGGAACG [U28C G41C C60A C66U], which yeast fitness is on record?
Its yeast fitness is no more than 0.5.

For GUUCCGUUGGCGUAAUGGUAACGCGUCGCCCUCCUAAGGAGAAGACUGCGGGUUCGUGCCCCGUACGGAACG [U28G A57U U59C], which yeast fitness is on record?
Its yeast fitness is no more than 0.5.

For GUUCCGUUGGCGUAAUGGUAACGCGUCGCCCUCCUAAGGAGAAGAGUGCGGGUUCGAGUCUCGUACGGAACG [U28G C46G C61U], which yeast fitness is on record?
The yeast fitness was no more than 0.5.

With GUUCCGUUGGCGUAAUGGUAACGCGUCGCCCUCCUGAGGAGAAGACUGCGGGUUCGAGUCCCGUUCGGAACG [U28G A36G A65U] as the variant, how does the yeast fitness read?
The yeast fitness was no more than 0.5.

With GUUCCGUUGGCGUAAUGGUAACGCGUCGCCCACCUAACGAGAAGACUGCGGGUUCGAGUCCCGUCCCGAACG [U28G U32A G38C A65C G67C] as the variant, how does the yeast fitness read?
The yeast fitness was no more than 0.5.

With GUUCCGUUGGCGUAAUGGUAACGCGUCGCCCUCCUAAGGAGAAGACUGCGGGUUCCAGUCCCGUACGGAACG [U28G G56C] as the variant, how does the yeast fitness read?
Its yeast fitness is 0.655.

With GUUCCGUUGGCGUAAUGGUAACGCGUCGCCCUACUAAGGAGAAGCCUGCGGGUUCGAGUCCCGUACGGAACG [U28G C33A A45C] as the variant, how does the yeast fitness read?
Its yeast fitness is no more than 0.5.

For GUUCCGUUGGCGUAAUGGUAACGCGUCGACCUCCUAAGGACAUGACUGCGGGUUCGAGUCCCGUACGGAACG [U28G C29A G41C A43U], which yeast fitness is on record?
Its yeast fitness is no more than 0.5.

For GUUCCGUUGGCGUAAUGGUAACGCGUCGACCUCCUAAGGACAUGACUGCGGGUUCGAGUCCCGUAGGGAACG [U28G C29A G41C A43U C66G], which yeast fitness is on record?
Its yeast fitness is 0.595.

With GUUCCGUUGGCGUAAUGGUAACGCGUCCCCCUCCUAAGGAGAAGACUGCGGAUUCGAGUCUCGUACGGAACG [U28C G52A C61U] as the variant, how does the yeast fitness read?
Its yeast fitness is 0.698.

With GUUCCGUUGGCGUAAUGGUAACGCGUCGCCCUCCUAAAGAGAAGACUGCGGGUUCGAGUGCCGUCCGGCACG [U28G G38A C60G A65C A69C] as the variant, how does the yeast fitness read?
Its yeast fitness is 0.618.

With GUUCCGUUGGCGUAAUGGUAACGCGUCGCCCUCCUGAGGAGAAGACUGCGAGUUCGAGUCCCGUACGGAACG [U28G A36G G51A] as the variant, how does the yeast fitness read?
Its yeast fitness is no more than 0.5.

For GUUCCGUUGGCGUAAUGGUAACGCGUCGCCCUCCUAAGGAGAAGACUGCGGGUUCGAGUCACGUACGGAACG [U28G C61A], which yeast fitness is on record?
The yeast fitness was 0.561.

Which yeast fitness does the source give for GUUCCGUUGGCGUAAUGGUAACGCGUCGCCCUCCCAAGGAGAAGACUGCGGGUUCGAGUCCCGUACGGAACG [U28G U35C] here?
The yeast fitness was 0.758.

With GUUCCGUUGGCGUAAUGGUAACGCGUCCCCCUCCUAAAGCGAAGGCUACGGGUUCGAGUCCCGUACGGAACG [U28C G38A A40C A45G G48A] as the variant, how does the yeast fitness read?
Its yeast fitness is no more than 0.5.

With GUUCCGUUGGCGUAAUGGUAACGCGUCCCCCUCCUAAGCAGAAGACUGCGGGUUCGAGUCCCGUACGGAACG [U28C G39C] as the variant, how does the yeast fitness read?
Its yeast fitness is 0.578.

Which yeast fitness does the source give for GUUCCGUUGGCGUAAUGGUAACGCGUCGGCCUCCUAAGGAAAAGACUGCGGGUUCGAGUCCCGUACGGAACG [U28G C29G G41A] here?
The yeast fitness was no more than 0.5.

With GUUCCGUUGGCGUAAUGGUAACGCGUCGCCCUCCUAACGAGAAGACUGCGGGUUCGAGUCCGGUAUGGAACG [U28G G38C C62G C66U] as the variant, how does the yeast fitness read?
Its yeast fitness is no more than 0.5.

For GUUCCGUUGGCGUAAUGGUAACGCGUCCCCCUCCUAAGGACAAGACUGAGGGUUCGAGUCUCGUACGGAUCG [U28C G41C C49A C61U A70U], which yeast fitness is on record?
Its yeast fitness is no more than 0.5.

With GUUCCGUUGGCGUAAUGGUAACGCGUCCCCCUCCUAAGGAGAAGACUGCGGGUUCGAGUCGCGUACGGAACG [U28C C61G] as the variant, how does the yeast fitness read?
Its yeast fitness is 0.583.

With GUUCCGUUGGCGUAAUGGUAACGCGUCGACCUCCUAAGGAGAAGACUGCGGCUUCGUGUCCCGUACGGAACG [U28G C29A G52C A57U] as the variant, how does the yeast fitness read?
Its yeast fitness is no more than 0.5.

With GUUCCGUUGGCGUAAUGGUAACGCGUCGCCAUCCUAAGGAGAAGACUGCGGGUUCGAGUCUCGUACGGAACG [U28G C31A C61U] as the variant, how does the yeast fitness read?
The yeast fitness was no more than 0.5.

Which yeast fitness does the source give for GUUCCGUUGGCGUAAUGGUAACGCGUCGCCUUCCUAAGGCGAAGACUGCGGGUUCGAGUCCCGUACGGAUCG [U28G C31U A40C A70U] here?
The yeast fitness was no more than 0.5.

For GUUCCGUUGGCGUAAUGGUAACGCGUCCCCCUCCUAAGGAGAAGACUGCGGGUUCGAGGCCCGUACGGAACG [U28C U59G], which yeast fitness is on record?
Its yeast fitness is 0.852.

Which yeast fitness does the source give for GUUCCGUUGGCGUAAUGGUAACGCGUCGCCCUCCUAAGGAGCAGACUGCGGGUUCGCGUCCCGUACGGAACG [U28G A42C A57C] here?
Its yeast fitness is 0.627.

For GUUCCGUUGGCGUAAUGGUAACGCGUCGCCCUCCUAAGGAGAAGCCUGCGGGUUCGAGUCCCGUACGGAACG [U28G A45C], which yeast fitness is on record?
The yeast fitness was 0.655.

For GUUCCGUUGGCGUAAUGGUAACGCGUCGCGCUCCUAAGGCGUAGACUGCGGGUUCGAGUCCCGUACAGAACG [U28G C30G A40C A42U G67A], which yeast fitness is on record?
The yeast fitness was no more than 0.5.

Which yeast fitness does the source give for GUUCCGUUGGCGUAAUGGUAACGCGUCCCCCUCCUAAGGAGAAGACUGCGGGUUCGAGUCCAGUACGGAACG [U28C C62A] here?
The yeast fitness was 0.746.

For GUUCCGUUGGCGUAAUGGUAACGCGUCGCCCUCCUAAGGCGGAGACUGCGGGUUCGAGUCCCGUACGGCACG [U28G A40C A42G A69C], which yeast fitness is on record?
Its yeast fitness is 0.808.

For GUUCCGUUGGCGUAAUGGUAACGCGUCGCCCUCCUAAGGAGAAGAGUGUGGGUUCGAGUCCCGUACGGCACG [U28G C46G C49U A69C], which yeast fitness is on record?
The yeast fitness was no more than 0.5.

With GUUCCGUUGGCGUAAUGGUAACGCGUCCCCCUCCUAAGGAGAAGACUGCGGGUGCGCGUCCUGUACGGAACG [U28C U54G A57C C62U] as the variant, how does the yeast fitness read?
Its yeast fitness is no more than 0.5.

For GUUCCGUUGGCGUAAUGGUAACGCGUCCCCCUCCUAAGGAGAAGACUGCGGGUUCGAGUCCCGUACGCAACG [U28C G68C], which yeast fitness is on record?
Its yeast fitness is 0.884.

With GUUCCGUUGGCGUAAUGGUAACGCGUCCCCCUCCAAAGGAGAAGACUGCGGGUUCGAGUCCCGUACGGAACG [U28C U35A] as the variant, how does the yeast fitness read?
Its yeast fitness is 0.578.

For GUUCCGUUGGCGUAAUGGUAACGCGUCCCCCUCCUAAGGAGAAGACUGCGGGUUCGAGUCCCGCACGGAACG [U28C U64C], which yeast fitness is on record?
The yeast fitness was 0.877.

With GUUCCGUUGGCGUAAUGGUAACGCGUCCCCCUCCUAAGGAGAAAACUGCGGGUUCGGGUCCCGUACGGAACG [U28C G44A A57G] as the variant, how does the yeast fitness read?
The yeast fitness was 0.578.

From the RNAGym collection of RNA variant scans (doi:10.1126/science.aae0568)
